Data set [1] is described as follows: Induction of oxidative damage to human serum albumin assessed as oxidation of tryptophan residue at 10 uM after 15 to 45 mins by fluorescence assay. The data set is classed as functional. The method in brief:
(§1)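 Sensitizer (10 µM) and HSA (20 µM) in PBS were irradiated with white LED light (420–750 nm, 8.0 ± 0.5 mW/cm2). Photo-oxidation of HSA's single tryptophan was followed as the loss of its intrinsic fluorescence at around 350 nm.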

The test system of data set [2] is HeLa. Put plainly: Phototoxicity in human HeLa cells assessed as reduction in cell viability preincubated for 1 hr followed by LED light irradiation for 15 mins measured after 48 hrs by MTT assay. It is filed as functional, cell-based. The settings on record: light or radiation study. A digest of the protocol: (§2)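 HeLa cells were treated with the sensitizer and photo-irradiated. IC50 is the sensitizer concentration that reduced viability by 50%, read from semi-logarithmic dose-response plots.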

The nature of data set [3]: Dark toxicity in human HeLa cells assessed as reduction in cell viability after 48 hrs by MTT assay. It is filed as cell-based.
Data set [4] is described as follows: Dark toxicity in HEK293 cells assessed as reduction in cell viability measured after 48 hrs by MTT assay. It is filed as cell-based. The settings on record: human.
Data set [5] in a line: Drug uptake in cytoplasm of human HeLa cells at 10 uM after 1 hr by Hoechst 33342 staining based confocal microscopic method. The data set is classed as ADME, subcellular.
Data set [6] can be described thus: Induction of oxidative damage to human serum albumin assessed as oxidation of tryptophan residue at 10 uM after 15 to 45 mins in presence of ROS quencher L-ascorbic acid by fluorescence assay. The data set is classed as functional. The method in brief: as §1
A short description of data set [7]: Dark toxicity in HEK293 cells assessed as inhibition of cell viability at 10 uM measured after 48 hrs by MTT assay relative to control. It is filed as cell-based. The settings on record: human, read-out: INH.
Data set [8] in a line: Drug uptake in nucleus of human HeLa cells at 10 uM after 1 hr by Hoechst 33342 staining based confocal microscopic method. It is filed as ADME, subcellular.
For data set [9], the system named is HeLa. Nature of the data set: Phototoxicity in human HeLa cells assessed as reduction in cell viability preincubated for 1 hr followed by LED light irradiation for 60 mins measured after 48 hrs by MTT assay. It is filed as functional, cell-based. The conditions noted are these: light or radiation study. The method in brief:
as §2

Another data set has as its system HEK293. Nature of the data set: Phototoxicity in HEK293 cells assessed as reduction in cell viability preincubated for 1 hr followed by LED light irradiation for 15 mins measured after 48 hrs by MTT assay. It is filed as functional, cell-based. The conditions noted are these: Homo sapiens, HEK293, light or radiation study.

The source made the active and inactive calls. The calls are words filed in the database; no cut-off is given here. Some results are limits rather than exact numbers.

With `CC(C)(C)n1c2cc(-c3ccc(N(c4ccccc4)c4ccccc4)cc3)sc2c2sc(-c3ccc(/C=C(\C#N)C(=O)O)s3)cc21`, the result in [1] was inactive. Further, the concentration for half-maximal inhibition (IC50) (in the data set on HeLa [2]; in data set [3]) was greater than 100 µM each time.
Consider `COc1ccc(-c2cc3c(s2)c2sc(-c4ccc(/C=C(\C#N)C(N)=O)s4)cc2n3C(C)(C)C)cc1`, for which the result in data set [1] was Active. Further, the values for the IC50 (in the data set with HeLa [2]; in data set [3]) were 0.56 µM and 15.7 µM, respectively.
The like results for `CN(C)c1ccc(-c2cc3c(s2)c2sc(-c4ccc(/C=C(\C#N)C(N)=O)s4)cc2n3C(C)(C)C)cc1` were, in that order, “inactive”, 5 µM and 54 µM.
In the case of `CC(C)(C)n1c2cc(-c3ccc(N(c4ccccc4)c4ccccc4)cc3)sc2c2sc(-c3ccc(C=O)s3)cc21`, the result in [1] was inactive. Besides, the half-maximal inhibitory concentration (IC50) in the data set with HeLa [2] came out at 45 µM; in [3] it was 67 µM.
On to `C=CC1=C(C)c2cc3[nH]c(cc4nc(cc5[nH]c(cc1n2)c(C)c5C=C)C(C)=C4CCC(=O)O)c(CCC(=O)O)c3C`, for which the IC50 in the data set with HeLa [2] is 0.75 µM; in data set [3], 12.5 µM.
Take `COc1ccc(-c2cc3c(s2)c2sc(-c4ccc(/C=C(\C#N)C(=O)O)s4)cc2n3C(C)(C)C)cc1`: the concentration for half-maximal inhibition (IC50) at 48 h in [4] is greater than 10 µM. Also, the Drug uptake entry in data set [5] and in [8] was “Active” throughout. For the same compound, the result in data set [1] and in data set [6] was Active. The IC50 was determined as 0.19 µM in the data set on HeLa [2], 43.4 µM in data set [3], 0.063 µM in the data set with HeLa [9] and 0.043 µM with HEK293. Further, in data set [7], the cytotoxicity at 48 h, 10 µM came out at 7%.
For `CCCCN1C(=O)C(=C/C=C/C=C2\Oc3ccccc3N2CCCS(=O)(=O)O)C(=O)N(CCCC)C1=S`, the half-inhibitory concentration (IC50) in the data set on HeLa [2] was 16 µM; in data set [3], greater than 100 µM.
For the compound `CC(C)(C)n1c2cc(-c3ccc(N(c4ccccc4)c4ccccc4)cc3)sc2c2sc(-c3ccc(/C=C(\C#N)C(N)=O)s3)cc21`, the outcome in [1] was inactive. Besides, the 50% inhibitory concentration (IC50) (with HeLa [2]; in data set [3]) was greater than 100 µM in each case.
Consider `COc1ccc(-c2cc3c(s2)c2sc(-c4ccc(/C=C5\C(=O)N(CCO)C(=O)C(C#N)=C5C)s4)cc2n3C(C)(C)C)cc1`, for which the figures for the IC50 (in the data set with HeLa [2]; in data set [3]) were 15.9 µM and 60 µM, respectively.
On to `N#C/C(=C\c1ccc(-c2ccc(-c3ccc(N(c4ccccc4)c4ccccc4)cc3)s2)s1)C(=O)O`, for which the half-maximal inhibitory concentration (IC50) at 48 h in data set [4] was greater than 10 µM. In addition, the half-maximal inhibitory concentration (IC50) in the data set with HeLa [2] came out at 0.21 µM; in data set [3], 21.9 µM; in the data set on HEK293, 0.16 µM. In data set [7], the cytotoxicity at 48 h, 10 µM was determined as 32%.
On to `CN(C)c1ccc(-c2cc3c(s2)c2sc(-c4ccc(/C=C5\SC(=S)N(CC(=O)O)C5=O)s4)cc2n3C(C)(C)C)cc1`, for which the result in data set [1] was inactive. Moreover, the IC50 in the data set on HeLa [2] was 12.1 µM; in data set [3], greater than 100 µM.
Consider `COc1ccc(-c2cc3c(s2)c2sc(-c4ccc(C=O)s4)cc2n3C(C)(C)C)cc1`, for which, in data set [1], the outcome was inactive. Further, the IC50 came out at 3.8 µM in the data set on HeLa [2] and 68.6 µM in [3].
As to `CN(C)c1ccc(-c2cc3c(s2)c2sc(-c4ccc(C=O)s4)cc2n3C(C)(C)C)cc1`, the result in data set [1] was inactive. Moreover, the 50% inhibitory concentration (IC50) is 2.5 µM with HeLa [2] and greater than 10 µM in data set [3].
Turning to `COc1ccc(-c2cc3c(s2)c2sc(-c4ccc(/C=C5\SC(=S)N(CC(=O)O)C5=O)s4)cc2n3C(C)(C)C)cc1`, in data set [1], the outcome was inactive. Also, the results for the half-maximal inhibitory concentration (IC50) (with HeLa [2]; in data set [3]) were 5.7 µM and 63.9 µM, respectively.
In the case of `CN(C)c1ccc(-c2cc3c(s2)c2sc(-c4ccc(/C=C(\C#N)C(=O)O)s4)cc2n3C(C)(C)C)cc1`, the outcome in [1] was Active. The half-inhibitory concentration (IC50) with HeLa [2] came to 0.6 µM; in [3] it was 15.5 µM.
Consider `CC(C)(C)n1c2cc(-c3ccc(N(c4ccccc4)c4ccccc4)cc3)sc2c2sc(-c3ccc(/C=C4\SC(=S)N(CC(=O)O)C4=O)s3)cc21`, for which the result in data set [1] was inactive. Also, the concentration for half-maximal inhibition (IC50) in the data set on HeLa [2] was 17.1 µM; in data set [3], 60.2 µM.

The record behind these values is ChEMBL document CHEMBL4229485, “The design, synthesis, and evaluation of organic dithienopyrrole-based D-π-A dyes for use as sensitizers in photodynamic therapy” (Bioorg Med Chem Lett, 2018).
